The text below walks through data of ChEMBL document CHEMBL4610004, “Lipidated α/Sulfono-α-AA heterogeneous peptides as antimicrobial agents for MRSA” (Bioorg Med Chem, 2020).

By MIC is commonly meant the lowest concentration that inhibits growth of the organism. A word on the HC50: it is the concentration giving 50% haemolysis.

Series [1] concerns Staphylococcus aureus. Kind of series: Antibacterial activity against methicillin-resistant Staphylococcus aureus ATCC 33591 assessed as reduction in bacterial growth incubated for 18 hrs by broth microdilution method. The conditions noted are these: ATCC 33591, 18 h. (Broth dilution looks for growth in wells or tubes with falling amounts of substance.)
Series [2] relates to Staphylococcus aureus. Kind of series: Bactericidal activity against methicillin-resistant Staphylococcus aureus ATCC 33591 assessed as reduction in bacterial colonies formation at 12.5 ug/ml incubated for 120 min followed by dilution of the suspension and further incubation for 20 hrs on agar plate by time kill assay. Type of series: functional, organism-based. An outline of the steps: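 Bacteria are exposed to a range of peptide concentrations and sampled at 0, 10, 20, 30, 60 and 120 min. At each time point 100 µL of suspension is taken, diluted, and plated on agar for 20 h at 37 °C. Colonies are counted and expressed as log CFU/mL versus time. Done in triplicate.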

Series [3] has as its system Staphylococcus aureus. Briefly: Induction of cell membrane disruption in methicillin-resistant Staphylococcus aureus ATCC 33591 assessed as increase in PI-positive cells at 5 ug/ml incubated for 2 hrs by DAPI and PI dye based fluorescence microscopy. Format: organism-based. An outline of the steps:
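Mid-log MRSA is incubated at 37 °C with peptide (5 µg/mL); the methods give 4 h and the legend gives 2 h. Cells are pelleted (3000g, 15 min) and PBS-washed. They are stained with DAPI (10 µg/mL, 0 °C, 15 min, dark), washed, then stained with PI (5 µg/mL). Untreated cells serve as controls. Imaged by optical microscopy at 100×.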

Series [4] can be described thus: Selectivity index, ratio of HC50 for human RBC to MIC for methicillin-resistant Staphylococcus aureus ATCC 33591. Format: toxicity. Conditions: red blood cells (erythrocytes). Summed up: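 Selectivity = HC50 / MIC. For HC50, PBS-washed human RBCs (spun 1000g, 10 min) are diluted to 5% v/v and mixed 1:1 with twofold peptide dilutions. After 1 h at 37 °C, plates are spun and the diluted supernatant is read at 540 nm. PBS sets 0% and 0.1% Triton X-100 sets 100% hemolysis. MIC is by OD600 broth microdilution, 18 h, 37 °C.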

The subject of series [5] is Staphylococcus aureus. Kind of series: Induction of cell membrane disruption in methicillin-resistant Staphylococcus aureus ATCC 33591 assessed as increase in depolarization measured for 30 mins by DiSC3 dye based fluorescence assay. Format: organism-based. Summed up: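 Mid-log cells are washed in 5 mM HEPES then 5 mM glucose. They are resuspended (10⁸ CFU/mL) in HEPES/glucose/KCl 1:1:1 with 2 µM DiSC3. Fluorescence (ex 622, em 670 nm) is monitored 30 min at room temperature until minimal. Peptide is then added and the fluorescence rise followed as depolarization. Three trials, each in duplicate.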

Series [6] in a line: Hemolytic activity in human RBC assessed as hemoglobin release incubated for 1 hr. Conditions: red blood cells (erythrocytes). Format: ADME, cell-based, Erythrocyte. An outline of the steps:
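Human red blood cells washed in PBS, pelleted at 1000g for 10 min, resuspended at 5% v/v. Compound serially diluted two-fold (50 µL) and mixed with 50 µL of the RBC suspension. Incubated 1 h at 37 °C, centrifuged 10 min at 3500 rpm, supernatant diluted with PBS, hemoglobin read at 540 nm. PBS defines 0% and 0.1% Triton X-100 defines 100% hemolysis. HC50 reported.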

Converted amounts (≈) assume the structure as drawn. The source made the active and inactive calls. The calls are words filed in the database; no cut-off is given here.

For `CCCCCCCCCCCCCCCC(=O)N[C@@H](CCCCN)C(=O)NCCN([C@@H](C)C(=O)NCCN([C@@H](C)C(N)=O)S(=O)(=O)c1ccc(Br)cc1)S(=O)(=O)c1ccc(Br)cc1`, the MIC with Staphylococcus aureus [1] was 5 mg/L (≈ 4.76 µM). As to `CCCCCCCCCCCCCCCC(=O)N[C@@H](CCCCN)C(=O)NCCN([C@@H](C)C(=O)NCCN([C@@H](C)C(=O)NCCN([C@@H](C)C(N)=O)S(=O)(=O)c1ccc(Cl)cc1)S(=O)(=O)c1ccc(Cl)cc1)S(=O)(=O)c1ccc(Cl)cc1`, the MIC with Staphylococcus aureus [1] is more than 25 mg/L. Still for that read-out and setting: in the case of `CCCCCCCCCC(=O)N[C@@H](CCCCN)C(=O)NCCN([C@@H](C)C(N)=O)S(=O)(=O)c1ccc(Cl)cc1` it was more than 25 mg/L. As to `CCCCCCCCCCCCCCCC(=O)N[C@@H](CCCCN)C(=O)NCCN([C@@H](C)C(N)=O)S(=O)(=O)c1ccc(Cl)cc1`, the result in the series with Staphylococcus aureus [2], with Staphylococcus aureus [3] and with Staphylococcus aureus [5] was Active. Further, the selectivity ratio in series [4] was determined as 62.5. Moreover, the HC50 at 1 h in series [6] is 62.5 µg/mL. Also, in the series with Staphylococcus aureus [1], the MIC was 1 mg/L (≈ 1.49 µM). On to `CCCCCCCC(=O)N[C@@H](CCCCN)C(=O)NCCN([C@@H](C)C(N)=O)S(=O)(=O)c1ccc(Cl)cc1`, for which the MIC in the series on Staphylococcus aureus [1] was more than 25 mg/L.

With `CCCCCCCCCCCCCCCC(=O)N[C@@H](CCCCN)C(=O)NCCN([C@@H](C)C(=O)NCCN([C@@H](C)C(=O)NCCN([C@@H](C)C(N)=O)S(=O)(=O)c1ccc(Br)cc1)S(=O)(=O)c1ccc(Br)cc1)S(=O)(=O)c1ccc(Br)cc1`, the MIC in the series with Staphylococcus aureus [1] was more than 25 mg/L. The same measure, in the same setting: in the case of `CCCCCCCCCCCC(=O)N[C@@H](CCCCN)C(=O)NCCN([C@@H](C)C(N)=O)S(=O)(=O)c1ccc(Cl)cc1` it was 5 mg/L (≈ 8.11 µM). The same measure, in the same setting: to `CCCCCCCCCCCCCCCC(=O)N[C@@H](CCCCN)C(=O)NCCN([C@@H](C)C(=O)NCCN([C@@H](C)C(N)=O)S(=O)(=O)c1ccc(Cl)cc1)S(=O)(=O)c1ccc(Cl)cc1` belongs 10 mg/L (≈ 10.4 µM); to `CCCCCCCCCCCCCCCC(=O)N[C@@H](CCCCN)C(=O)NCCN([C@@H](C)C(=O)NCCN([C@@H](C)C(=O)NCCN([C@@H](C)C(N)=O)S(=O)(=O)c1ccccc1)S(=O)(=O)c1ccccc1)S(=O)(=O)c1ccccc1`, 10 mg/L (≈ 8.72 µM); to `CCCCCCCCCCCCCCCC(=O)N[C@@H](CCCCN)C(=O)NCCN([C@@H](C)C(N)=O)S(=O)(=O)c1ccc(Br)cc1`, 2 mg/L (≈ 2.79 µM).

As for `CCCCCCCCCCCCCC(=O)N[C@@H](CCCCN)C(=O)NCCN([C@@H](C)C(N)=O)S(=O)(=O)c1ccc(Cl)cc1`, in the series with Staphylococcus aureus [1], the MIC was 5 mg/L (≈ 7.76 µM). Still for that read-out and setting: to `CCCCCCCCCCCCCCCC(=O)N[C@@H](CCCCN)C(=O)NCCN([C@@H](C)C(=O)NCCN([C@@H](C)C(N)=O)S(=O)(=O)c1ccccc1)S(=O)(=O)c1ccccc1` belongs 2 mg/L (≈ 2.24 µM). Still for that read-out and setting: in the case of `CCCCCCCCCCCCCCCC(=O)N[C@@H](CCCCN)C(=O)NCCN([C@@H](C)C(N)=O)S(=O)(=O)c1ccccc1` it was 5 mg/L (≈ 7.84 µM).
